{
  "source": "paper PMC7049346",
  "about": "(Haematologica, 2019)",
  "key": {"K562 cells [1]": {"test_system": "K562 cells", "settings": "cited from earlier work"}, "[2]": {"test_system": "erythroid cells from CD34+ progenitors of SCD patients", "experiment": "HbF induction in SCD patient-derived erythroblasts", "format": "cell-based, human", "settings": "30 μM HU", "procedure,_shortened": "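CD34⁺ progenitors came from the blood or bone marrow of nine SCD donors. Cells grew seven days with 15% BIT 9500, 2 mM L-glutamine, IL-3 (10 ng/mL), IL-6 and SCF (100 ng/mL). CD36⁺ cells were then isolated and grown five days with SCF, IL-3 and EPO (2 UI/mL) plus DMSO, 30 μM hydroxyurea or 10 μM test compound. HbF⁺ cells (%) and HbF MFI were read by PE-anti-HbF FACS, gated LiveDead⁻/GPA⁺/Band3⁺.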"}, "HbSS-Townes mice [3]": {"test_system": "HbSS-Townes mice", "experiment": "Townes SCD model, 30 days daily oral dosing", "format": "in vivo", "settings": "for percentage of sickled RBC: vehicle 56%"}, "HbSS-Townes mice [4]": {"test_system": "HbSS-Townes mice", "experiment": "HbSS-Townes vaso-occlusive crisis model", "format": "in vivo", "settings": "HU 100 mg/kg/day for ten days, P<0.05"}, "K562 cells [5]": {"test_system": "K562 cells", "experiment": "Cytotoxicity in K562 cells", "format": "cell-based, human", "settings": "end of 72-h culture", "procedure,_shortened": "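Actively growing K562 cells were cultured for 72 h with increasing concentrations of the test compound. Terminal viability was scored by automated cell counting or trypan-blue exclusion, or by an ATP-based luminescence assay. Apoptosis was checked by Annexin V flow cytometry.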"}, "K562 cells [6]": {"test_system": "K562 cells", "experiment": "HbF induction in K562 cells", "format": "cell-based, human", "settings": "72 h"}, "K562 cells [7]": {"test_system": "K562 cells", "experiment": "cGMP induction in K562 cells", "format": "cell-based, human", "settings": "6 h", "procedure,_shortened": "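Actively growing K562 cells were treated for 6 h with increasing concentrations of the test compound or hydroxyurea. cGMP was measured by non-radioactive enzyme immunoassay using the acetylation protocol, and protein by BCA assay. Data are means±Standard Errors.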"}, "mice": {"test_system": "mice", "experiment": "Classical fear conditioning model of learning and memory", "format": "in vivo", "settings": "similar dose of both PDE9i"}, "[8]": {"settings": "HU 100 mg/kg, 30 days, not significant"}},
  "data": [
    {"smiles": "C[C@H](Cc1nc2c(cnn2-c2ccccc2Cl)c(=O)[nH]1)C(F)(F)F", "note": "[BAY73-6691]", "values": [
      {"measurement": "HbF mRNA expression", "setting": "K562 cells [1]", "value": "increased HbF mRNA expression"}
    ]},
    {"smiles": "NC(=O)NO", "note": "[HU, Hydroxyurea]", "values": [
      {"measurement": "percentage of F-cells (HbF positive)", "setting": "[2]; five days, DMSO control 13.3%, n=7, P<0.01", "value": 22.2, "unit": "%"},
      {"measurement": "intensity of HbF staining (MFI)", "setting": "[2]; five days, control 6073±1217, n=7, P=0.041", "value": "9744±2805"},
      {"measurement": "Cytotoxicity in patient-derived cultures", "setting": "[2]; 9 cultures", "value": "cytotoxicity induced by HU in 2 cultures"},
      {"measurement": "percentage of sickled RBC", "setting": "HbSS-Townes mice [3]; HU 25 mg/kg/day, 30 days", "value": 52, "unit": "%"},
      {"measurement": "percent F-cells", "setting": "HbSS-Townes mice [3]; HU 25 mg/mL/day (so in the source), 30 days, vehicle 8.4%, not significant", "value": 13, "unit": "%"},
      {"measurement": "percentage of sickled RBC", "setting": "HbSS-Townes mice [3]; HU 50 mg/kg/day, 30 days", "value": 49, "unit": "%"},
      {"measurement": "percent F-cells", "setting": "HbSS-Townes mice [3]; HU 50 mg/mL/day (so in the source), 30 days, vehicle 8.4%, not significant", "value": 18, "unit": "%"},
      {"measurement": "WBC lower than vehicle", "setting": "HbSS-Townes mice [3]; HU 100 mg/kg, 30 days", "value": 21, "unit": "%"},
      {"measurement": "reduction of MPO levels", "setting": "HbSS-Townes mice [3]; HU 100 mg/kg, 30 days", "value": 2.1, "unit": "fold"},
      {"measurement": "reduction of lung arginase (compared with IMR-687)", "setting": "HbSS-Townes mice [3]; HU 100 mg/kg, 30 days", "value": "less pronounced"},
      {"measurement": "reduction of plasma free Hb levels", "setting": "HbSS-Townes mice [3]; HU 100 mg/kg, 30 days", "value": "approximately 55%"},
      {"measurement": "lung MPO levels", "setting": "HbSS-Townes mice [3]; HU 100 mg/kg, 30 days, HbSS-Townes vehicle 3.1 mU/L, P<0.0001", "value": 1.5, "unit": "mU/L"},
      {"measurement": "plasma bilirubin", "setting": "HbSS-Townes mice [3]; HU 100 mg/kg, 30 days, P<0.01", "value": 5, "unit": "mg/dL"},
      {"measurement": "changes in reticulocyte counts, RBC, hematocrit and Hb (compared with IMR-687)", "setting": "HbSS-Townes mice [3]; HU 100 mg/kg, 30 days, changes in Hb not significant", "value": "produced smaller changes"},
      {"measurement": "LDH levels", "setting": "HbSS-Townes mice [3]; [8]", "value": 121, "unit": "AU"},
      {"measurement": "plasma nitrite levels", "setting": "HbSS-Townes mice [3]; [8]", "value": 1.23, "unit": "mg/mL"},
      {"measurement": "WBC count", "setting": "HbSS-Townes mice [3]; HU 100 mg/kg, 30 days, vehicle 38.2×10^9/L", "value": "3.04e+10", "unit": "L⁻¹"},
      {"measurement": "Mortality", "setting": "HbSS-Townes mice [3]; HU 100 mg/kg/day", "value": "resulted in mortality in mice"},
      {"measurement": "percent F cells", "setting": "HbSS-Townes mice [3]; HU 100 mg/kg/day, 30 days, vehicle 8.4%", "value": 29.3, "unit": "%"},
      {"measurement": "percent sickled RBC", "setting": "HbSS-Townes mice [3]; HU 100 mg/kg/day, 30 days, vehicle 56.3%", "value": 28.8, "unit": "%"},
      {"measurement": "changes in reticulocyte counts, RBC, hematocrit and Hb", "setting": "HbSS-Townes mice [3]; HU 25 and 50 mg/kg, 30 days", "value": "only the change in reticulocyte counts was significant"},
      {"measurement": "reduction of markers of hemolysis (bilirubin, LDH)", "setting": "HbSS-Townes mice [3]; HU 25 and 50 mg/kg, 30 days", "value": "did not produce a significant reduction"},
      {"measurement": "lung MPO levels", "setting": "HbSS-Townes mice [3]; lower doses of HU, 30 days", "value": "reduced MPO levels in the lungs"},
      {"measurement": "microvascular stasis", "setting": "HbSS-Townes mice [4]; 1 h in normoxia, vehicle 33%", "value": 13, "unit": "%"},
      {"measurement": "microvascular stasis", "setting": "HbSS-Townes mice [4]; 4 h in normoxia, vehicle 16%", "value": 8, "unit": "%"},
      {"measurement": "Cytotoxicity (cell counts)", "setting": "K562 cells [5]", "value": "induction was accompanied by cytotoxicity"},
      {"measurement": "HbF induction (ELISA)", "setting": "K562 cells [6]", "value": "induced HbF in a dose-dependent manner"},
      {"measurement": "cGMP induction", "setting": "K562 cells [7]", "value": "increases cGMP in a dose-dependent manner"}
    ]},
    {"smiles": "C[C@@H]1CN(Cc2ncccn2)C[C@H]1c1nc2c(cnn2C2CCOCC2)c(=O)[nH]1", "note": "[PF-04447943, 6-[(3S,4S)-4-methyl-1-(pyrimidin-2-ylmethyl)pyrrolidin-3-yl]-1-(tetrahydro-2H-pyran-4-yl)-1,5-dihydro-4H-pyrazolo[3,4-d]pyrimidin-4-one, reference compound]", "values": [
      {"measurement": "conditioned fear responses", "setting": "mice", "value": "significantly increased conditioned fear responses"}
    ]},
    {"smiles": "Nc1nc(-c2nn(Cc3ccccc3F)c3ncccc23)ncc1C1CC1", "note": "[BAY 41-2271]", "values": [
      {"measurement": "HbF mRNA expression", "setting": "K562 cells [1]", "value": "increased HbF mRNA expression"}
    ]}
  ]
}
